Pf gamet viab: inhibitors of late stage P. falciparum gametocyte viability | AID 743093 | P. falciparum stage V gametocytes, ATP luminescence, 24 h | inhibition, % at 10.9 µM | 150,000 tested, 0.065% active;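 active = inhibition above the mean plus 3 SD of compounds within the control limits, set per campaign, cut at about 38% in these data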
FLuc act counter: firefly luciferase counter-screen for stimulation assays; activation factor at 10 µM; P08659; 200,000 tested, under 10 active; ATPlite luciferase biochemical, luminescence, 10 min; 0 = ATP-free wells, 1 = DMSO control; AID 1027;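 active = luciferase activation factor, scaled between plate controls, of at least 2 with compound at 10 µM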
Target sequence (P08659 whole entry, looked up): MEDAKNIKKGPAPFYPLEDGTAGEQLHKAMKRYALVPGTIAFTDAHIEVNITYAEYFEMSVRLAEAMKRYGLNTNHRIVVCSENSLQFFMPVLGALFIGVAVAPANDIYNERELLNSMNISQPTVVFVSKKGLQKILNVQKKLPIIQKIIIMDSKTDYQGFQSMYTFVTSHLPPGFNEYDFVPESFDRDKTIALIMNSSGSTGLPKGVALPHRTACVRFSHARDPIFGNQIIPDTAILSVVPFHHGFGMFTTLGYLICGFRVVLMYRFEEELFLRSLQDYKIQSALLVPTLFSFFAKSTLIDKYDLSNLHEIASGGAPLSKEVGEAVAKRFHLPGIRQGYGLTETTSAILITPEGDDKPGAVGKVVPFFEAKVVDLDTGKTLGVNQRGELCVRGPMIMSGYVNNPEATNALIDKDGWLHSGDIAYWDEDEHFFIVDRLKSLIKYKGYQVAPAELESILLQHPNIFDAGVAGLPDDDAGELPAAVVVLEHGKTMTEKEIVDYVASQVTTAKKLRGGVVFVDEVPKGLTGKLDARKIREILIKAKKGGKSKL
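Assay system: Luciferase/luciferin detection reagent, cell-free biochemical luciferase assay / Also added: ATP substrate / Schedule: 10 min at ambient temperature / Measured by: luminescence measurement of luciferase light output / Benchmarks: low control with PBS replacing ATP, high control enzyme plus ATP without compound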
NF-kB expr up: NF-kB expression increase, human neuronal cells | NF-kB reporter expression; active compounds read high | fold change at 12.5 µM | 190,000 tested, 1.6% active; in the data active = fold change above about 3.3
STAT1 activator: increases IFN-gamma driven STAT1 reporter signal | NIH 3T3 STAT1-luciferase reporter, luminescence; 100% = IFN-gamma alone, no compound | activation (% of control), % at 5.5 µM | 200,000 tested, 2.6% active;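 active = activation above the screen-wide mean activation plus 3 SD, cut at about 130% in these data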
APP 5'UTR act: APP 5'UTR luciferase reporter activation; SH-SY5Y APP 5'UTR luciferase reporter, luminescence; zero percent = DMSO vehicle wells; activation, % at 2 µM; 190,000 tested, 1% active; AID 1276;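 active = activation above a set limit, based on mean plus 3 SD of controls, cut at about 140% in these data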
FLuc inh counter: counter-screen for luciferase assay inhibitors: firefly luciferase inhibition | ATPLite firefly luciferase biochemical luminescence, 10 min | inhibition, % at 10 µM | AID 1006 | 200,000 tested, 1.5% active | P08659;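 active = inhibition above about 50% when tested at 10 µM, limit read from the data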
STAT1 activ conf: confirmation of STAT1 signaling activators. 1,200 tested, 97% active. activation (% of control), % at 5.7 µM. NIH 3T3 STAT1-luciferase reporter, IFN-gamma potentiation, luminescence; 100% = IFN-gamma EC80 alone, no compound. shares compounds with STAT1 activator;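 active = activation above a set limit carried over from the earlier primary STAT1 screen, cut at about 140% in these data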
NFkB act STAT1ct: counter-screen for STAT1 activators: NF-kappaB activation; shares compounds with STAT1 activator; HEK293T NF-kB luciferase reporter, TNF-alpha stimulated, luminescence; 100% = TNF-alpha with vehicle only; activation (% of control), % at 5.7 µM; 1,200 tested, 43% active;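 active = activation above the mean of solvent-only control wells plus 3 SD, set per campaign, cut at about 130% in these data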;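 note: TNF-alpha given at a submaximal dose yielding about 80% of full reporter signal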
STAT3 act 2: activates human STAT3, counter-screen to STAT1 activators; shares compounds with STAT1 activator; U3A cells STAT3-luciferase reporter, IL-6, luminescence; cells lack STAT1; 100 = IL-6 alone, no compound effect; activation (% of control), % at 5.7 µM; 1,200 tested, 46% active;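 active = activation above the solvent-only control well mean plus 3 SD, set per plate batch, cut at about 110% in these data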;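 note: higher means more STAT3 reporter activation so hits are non-selective activators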
Hits are given with their value. Most compounds without a hit are left out; they make up all but 3.5% or so of the library.

O=C(N/N=C/C(Cl)=C/c1ccccc1)c1ccco1 was read as FLuc act counter inactive, NF-kB expr up 4.3, STAT1 activator 156, APP 5'UTR act inactive, FLuc inh counter 64, STAT1 activ conf 186, NFkB act STAT1ct 134 and STAT3 act 2 inactive.
Screening N/C(=N\OC(=O)COc1ccc(Br)cc1Cl)c1ccncc1 returned Pf gamet viab inactive, FLuc act counter inactive, NF-kB expr up 4.4, STAT1 activator 178.1, APP 5'UTR act 140.0, FLuc inh counter inactive, STAT1 activ conf 192.6, NFkB act STAT1ct 144.0 and STAT3 act 2 118.3.
`N#CC1=C(Nc2ccc(Br)cc2)CCC1` gave Pf gamet viab inactive, FLuc act counter inactive, NF-kB expr up inactive, STAT1 activator inactive, APP 5'UTR act inactive and FLuc inh counter inactive.
CC1=NN(c2nc(-c3ccc(C)cc3)cs2)C(=O)C1N=Nc1ccccc1O (stereo unspecified) was read as Pf gamet viab inactive, FLuc act counter inactive, NF-kB expr up inactive, STAT1 activator inactive, APP 5'UTR act inactive and FLuc inh counter inactive.
For Cc1cccc(-c2nc(C#N)c(NC3CCCCC3)o2)c1 the results were Pf gamet viab inactive, FLuc act counter inactive, NF-kB expr up inactive, STAT1 activator 156, APP 5'UTR act 136, FLuc inh counter inactive, STAT1 activ conf 174, NFkB act STAT1ct inactive and STAT3 act 2 118.
`COc1ccc2cc3c(N)c(C(=O)N4CCCC4)sc3nc2c1` gave Pf gamet viab inactive, FLuc act counter inactive, NF-kB expr up inactive, STAT1 activator 156.8, APP 5'UTR act inactive, FLuc inh counter inactive, STAT1 activ conf inactive, NFkB act STAT1ct inactive and STAT3 act 2 inactive.
O=C(Nc1ccccc1)c1ccc(Br)o1 was read as Pf gamet viab inactive, FLuc act counter inactive, NF-kB expr up inactive, STAT1 activator inactive, APP 5'UTR act inactive and FLuc inh counter inactive.
`O=c1/c(=C/c2ccc([N+](=O)[O-])cc2)sc2n1CCCN=2` gave Pf gamet viab inactive, FLuc act counter inactive, NF-kB expr up inactive, STAT1 activator 156.9, APP 5'UTR act inactive, FLuc inh counter inactive, STAT1 activ conf 182.8, NFkB act STAT1ct 134.6 and STAT3 act 2 inactive.
Screening Cc1ccc(NC(=O)COC(=O)C2CC2(Cl)Cl)cc1C (stereo unspecified) returned Pf gamet viab inactive, FLuc act counter inactive, NF-kB expr up inactive, STAT1 activator inactive, APP 5'UTR act inactive and FLuc inh counter inactive.
For CCOc1ccccc1NC1=NC2CS(=O)(=O)CC2S1 (stereo unspecified) the results were Pf gamet viab inactive.
For C#CCOCCOCCOCCNc1nc(N2CCN(C(=O)[C@H]([C@@H](C)CC)n3cc([C@@H](N)CO)nn3)CC2)nc(N2CCN(C(=O)[C@H](Cc3cc4ccccc4[nH]3)n3cc([C@@H](N)C(C)CC)nn3)CC2)n1 (stereo partly specified) the results were FLuc act counter inactive, NF-kB expr up inactive, STAT1 activator inactive, APP 5'UTR act inactive and FLuc inh counter inactive.
Screening O=C(c1noc2c1CCCC2)N1CCC(CO)(Cc2ccccc2Cl)CC1 returned Pf gamet viab inactive, FLuc act counter inactive, NF-kB expr up inactive, STAT1 activator inactive, APP 5'UTR act inactive and FLuc inh counter inactive.
Screening Cc1cccc(N=C/C(C(=O)C(F)(F)F)=C(\O)c2ccco2)c1 returned Pf gamet viab inactive, FLuc act counter inactive, NF-kB expr up 4.8, STAT1 activator 163.3, APP 5'UTR act inactive, FLuc inh counter inactive, STAT1 activ conf 172.9, NFkB act STAT1ct inactive and STAT3 act 2 122.6.
Screening CCOP(=O)(OCC)/C(=N/OC(=O)c1ccc(Cl)cc1Cl)C(N)=O returned Pf gamet viab inactive.
O=C(Nc1ccc2oc(-c3ccccc3)nc2c1)c1ccco1 was read as Pf gamet viab inactive, FLuc act counter inactive, NF-kB expr up 5.11, STAT1 activator 167.5, APP 5'UTR act 177.7, FLuc inh counter inactive, STAT1 activ conf 201.7, NFkB act STAT1ct 134.1 and STAT3 act 2 inactive.
Screening O=C(c1ccc(S(=O)(=O)NCc2ccco2)cc1)N1CCN(Cc2ccc3c(c2)OCO3)CC1 returned Pf gamet viab inactive, FLuc act counter inactive, NF-kB expr up inactive, STAT1 activator inactive, APP 5'UTR act inactive and FLuc inh counter inactive.
For Fc1cccc(Cl)c1Cn1nnc2c(NCc3ccncc3)ncnc21 the results were Pf gamet viab inactive, FLuc act counter inactive, NF-kB expr up inactive, STAT1 activator inactive, APP 5'UTR act inactive and FLuc inh counter inactive.
Cc1ccc2nc(NC(=O)Cc3cccs3)sc2c1 was read as FLuc act counter inactive, NF-kB expr up 3.7, STAT1 activator 153.8, APP 5'UTR act inactive, FLuc inh counter inactive, STAT1 activ conf 180.0, NFkB act STAT1ct 137.0 and STAT3 act 2 inactive.
For Brc1ccc(NC2=Nc3ccccc3CC2)cc1 the results were Pf gamet viab inactive, FLuc act counter inactive, NF-kB expr up 4.68, STAT1 activator 157.5, APP 5'UTR act inactive, FLuc inh counter inactive, STAT1 activ conf 187.2, NFkB act STAT1ct 141.3 and STAT3 act 2 inactive.
Clc1ccc(/C=N/Nc2ncnc3ccccc23)cc1Cl was read as FLuc act counter inactive, NF-kB expr up 4.93, STAT1 activator 158.0, FLuc inh counter inactive, STAT1 activ conf 208.4, NFkB act STAT1ct 151.0 and STAT3 act 2 135.2.
Screening O=C1C=CC(O)(c2cc(=O)c3c(O)cc(O)cc3o2)C=C1 returned Pf gamet viab inactive, FLuc act counter inactive, NF-kB expr up inactive, STAT1 activator 162, APP 5'UTR act inactive, FLuc inh counter inactive, STAT1 activ conf inactive, NFkB act STAT1ct 185 and STAT3 act 2 131.
Screening COc1ccc(OCC(O)CNS(=O)(=O)c2cccc(Cl)c2)cc1 (stereo unspecified) returned Pf gamet viab inactive.
`Cc1ccc(CNc2ccc3c(c2)ncn3C(C)(C)C)cc1` gave Pf gamet viab inactive, FLuc act counter inactive, NF-kB expr up inactive, STAT1 activator 167.1, APP 5'UTR act 164.6, FLuc inh counter inactive, STAT1 activ conf 198.4, NFkB act STAT1ct 134.8 and STAT3 act 2 128.2.
Screening Cc1cc(C(=O)CN2C(=O)NC3(CCCCC3)C2=O)c(C)n1Cc1ccco1 returned Pf gamet viab inactive, FLuc act counter inactive, NF-kB expr up inactive, STAT1 activator 158.1, APP 5'UTR act inactive, FLuc inh counter inactive, STAT1 activ conf 179.9, NFkB act STAT1ct 136.8 and STAT3 act 2 134.1.

Screens as filed in PubChem BioAssay.
